Screens deposited in PubChem BioAssay by several laboratories.
Shown are actives, neighbours in structure and some others; about 4.6% of the full set was active somewhere.
Arrestin-AP2 inh: inhibitors of beta-arrestin/AP2 binding, primary screen, biochemical, GPCR trafficking, flow cytometry; 0.31% of 340,000 active; inhibition, % at 10 µM; FITC-arrestin peptide / GST-AP2 beads; AP2 beta2 appendage carries R879A mutation; beta-arrestin 1 C-terminal peptide binding to AP2 beta2-adaptin appendage (human);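 active means inhibition above a set limit, near 3 SD of compounds lacking own fluorescence, cut at about 54% in these data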;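 further: plate controls were DMSO wells for no effect and 5 µM unlabelled arrestin peptide for full effect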
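Assay system: GST-AP2 R879A bound to glutathione beads, E. coli-expressed; Medium: PBS with 0.05% Tween 20 and 0.1% BSA; Also added: fluorescein-tagged arrestin peptide at 50 nM final; Timing: 12 min plus 1 h, RT; Measured by: flow cytometry, FL1 (488/535 nm); Evaluation: percent drop in bead-associated FITC signal.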
NALP1 yeast inh: NALP1 inflammasome inhibitors in reconstituted yeast, colorimetric, S. cerevisiae, triplicate retest; S. cerevisiae NALP1/ASC/caspase-1 growth, X-gal OD620, 72 h; inhibition, % at 10 µM; 0.61% of 280,000 active; AID 2071, 2009; in the data active means inhibition mostly above about 24%, no sharp cut-off; inactive means mostly below about 32%
PolyA inhibitor: polyadenylation inhibitors in yeast reporter cells, primary screen, luminescence, S. cerevisiae. S. cerevisiae SKY197-pL101 polyadenylation reporter, beta-gal luminescence; efflux-impaired pdr1/pdr3 knockout yeast; score 100 = 6 SD above DMSO. activity score, % at 12 µM. 0.02% of 300,000 active. AID 1875, 2009;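 active means lowest replicate activity score at least 50, where 100 means six control SD above control mean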;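 further: yeast exposed to compound for 9 h at 30 °C; higher score means more reporter readthrough which indicates perturbed polyadenylation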
ALR inh: inhibitors of human ALR sulfhydryl oxidase, primary screen, biochemical, H2O2 detection, HRP-luminol luminescence, single point | FAD-linked sulfhydryl oxidase ALR (Homo sapiens), P55789 | purified ALR, DTT oxidation | inhibition, % (test concentration not listed) | 3.8% of 290,000 active | AID 485317, 2010;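 active means mean replicate inhibition above about 79%, with every replicate also reaching it, limit read from the data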
Target sequence (P55789 whole entry, looked up): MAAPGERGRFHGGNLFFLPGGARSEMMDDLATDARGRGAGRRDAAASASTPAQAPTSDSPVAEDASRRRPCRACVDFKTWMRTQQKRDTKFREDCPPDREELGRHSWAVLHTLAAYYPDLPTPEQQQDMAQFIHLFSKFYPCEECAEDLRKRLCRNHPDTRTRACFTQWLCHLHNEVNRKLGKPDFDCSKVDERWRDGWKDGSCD
Pemphigus Ab inh: inhibitors of pemphigus antibody binding to DSG3, primary screen, biochemical, bead-based, flow cytometry, scFv-GFP | Desmoglein-3 (Homo sapiens), P32926 | DSG3-coupled beads, scFv-anti-DSG3-GFP binding; active compounds read low | binding (percent of control), % at 10 µM | 0.48% of 310,000 active;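 active means binding more than 3 SD below its plate's average and above zero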;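 further: hits lower antibody fragment binding to DSG3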
NALP3 yeast inh: NALP3 inflammasome inhibitors in reconstituted yeast, primary screen, luminescence, uHTS; 0.39% of 330,000 active; inhibition, % at 10 µM; Yeast reconstituted NLRP3/ASC/caspase-1, beta-gal luminescence, 24 h;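 active means inhibition of 50% or more; inactive means inhibition below 50%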;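 further: plate controls were induced DMSO wells for no effect and uninduced yeast grown without galactose for full effect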
* = called active by the depositor; x = no result given.

SMILES | Arrestin-AP2 inh | NALP1 yeast inh | PolyA inhibitor | ALR inh | Pemphigus Ab inh | NALP3 yeast inh
CN(C)/N=C/c1ccc(Sc2ccccc2[N+](=O)[O-])o1 | 18 | -4 | 7 | 92* | 110 | 26
COc1cc(NC(=O)CN2C(=O)C(=O)N(CC(C)C)C2=O)cc(OC)c1 | 28 | x | x | x | 99 | 8
Cc1cc(=O)n2nc(N3CCCC(C(=O)NCCCN4C(C)CCCC4C)C3)sc2n1 (configuration not stated) | x | x | x | x | 107 | x
O=C(C1=C[C@H](c2coc3ccccc3c2=O)C[C@H](OCc2ccc(CO)cc2)O1)N1CCN(Cc2ccc3c(c2)OCO3)CC1 | -4 | 20* | -5 | -7 | 96 | 13
CCOc1ccc(N(CC(=O)Nc2ccc(OC)cc2)C2=NC3CS(=O)(=O)CC3S2)cc1 (configuration not stated) | -7 | 5 | 7 | 99* | 77 | 11
CC(Nc1ccc(Cl)cc1)c1cc(Cl)ccc1O (configuration not stated) | -3 | 20 | 15 | 99* | 109 | 26
COC(=O)c1c(C(=O)OC)c(-c2ccc(Cl)c(Cl)c2)n2c1CCC2 | 2 | 14 | -13 | -11 | 99 | 29
CCOc1ccccc1N1CC(C(=O)N(CC)CC(=O)Nc2ccc3c(c2)OCCO3)CC1=O (configuration not stated) | 2 | x | 0 | -2 | 108 | 4
O=C(N/N=C/c1coc2ccc(Cl)cc2c1=O)c1cc(O)cc(O)c1 | -1 | -8 | 1 | 96* | 108 | 12
Cc1cc(C)n(C(C[N+](=O)[O-])c2ccc(Cl)cc2)n1 (configuration not stated) | 6 | 101* | -3 | -35 | 86 | 22
Cc1cccn2cc(CSc3ccccc3N)nc12 | 14 | 10 | -6 | 81* | 100 | 2
CC(=O)Nc1ccc(OS(=O)(=O)c2ccc(C)cc2C)cc1 | -9 | 13 | -17 | -5 | 105 | 34
CCOC(=O)CSc1nc2ccccc2c(=O)n1C1CCCC1 | 1 | 12 | -18 | -7 | 108 | -12
O=C(CSc1nccn(-c2ccc(Br)cc2)c1=O)NCc1ccccc1 | -5 | x | -13 | x | 125 | 17
C[C@@H]1CN([C@H](C)CO)C(=O)CCCn2nncc2CO[C@H]1CN(C)S(=O)(=O)c1ccccc1F | x | x | x | x | 100 | x
Oc1cccc(/C=N/Nc2cc(N3CCOCC3)nc(N3CCOCC3)n2)c1 | -19 | -18 | 1 | 73 | 98 | 7
O=C(COc1ccc(Cl)cc1)NCCNc1ccc([N+](=O)[O-])cc1 | -5 | 21 | -13 | -4 | 72* | 28
COc1cccc(Nc2c(F)c(F)c(F)c(F)c2C(=O)O)c1 | -4 | 10 | 26 | 99* | 96 | 13
Clc1ccc(CSc2ccc(-c3ccccn3)nn2)cc1 | 5 | -9 | 1 | -19 | 13* | 16
O=C(CN1C(=O)c2cccc([N+](=O)[O-])c2C1=O)NCc1ccccc1 | -7 | 1 | 9 | -54 | 100 | 7
O=C(COC(=O)COc1ccccc1)Nc1ncc([N+](=O)[O-])s1 | -10 | x | x | 96* | 94 | 16
C/C(=N/NC(=O)c1sc(NS(=O)(=O)c2ccc(C)cc2)nc1C)c1sc(N)nc1C | 14 | 9 | x | 99* | 119 | -6
CCOC(=O)N1CCN(C(=O)CS(=O)(=O)Cc2nc(-c3ccccc3C)oc2C)CC1 | 15 | -2 | 17 | -5 | 104 | 13
COC(=O)c1ccc(CSc2ncnc3c2nnn3-c2ccc(F)cc2)o1 | 2 | -6 | -8 | 99* | 105 | 15
CCN(CC)Cc1cc(Nc2c3ccccc3nc3c4ccccc4n(C)c23)cc(CN(CC)CC)c1O | 44 | x | x | x | 98 | x
CC(C)NCCCCOc1ccc(Br)cc1Cl | 16 | 28* | 21 | -10 | 97 | 20
CCC(=O)NCCc1nc2cc(NC(=O)c3ccco3)ccc2n1C | 16 | -2 | 4 | -3 | x | 9
c1ccc(-c2cc3c(N4CCCC4)ncnc3s2)cc1 | -4 | 14 | -30 | 1 | 86 | 22
O=c1c(-c2ccco2)[n+]([O-])c2ccccc2n1OCc1c(F)cccc1F | 3 | -12 | -19 | 50 | 111 | 19
CCOC(=O)N/N=C/c1cn(CCCOc2ccc(C)cc2)c2ccccc12 | -3 | 13 | -8 | -1 | -31* | 9
